Assay outcomes as filed in PubChem.
Rows were chosen to be rich in hits. Some 4.3% of all compounds tested hit in one or more screens of this group.
RBBP9 inhibitor – blocks human serine hydrolase RBBP9 | O75884 | recombinant RBBP9, FP-Rh probe fluorescence polarization | inhibition, % at 7.94 µM | 0.2% of 220,000 active | AID 1515;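 active = inhibition above the campaign mean of all tested compounds plus 3 SD, cut at about 14% in these data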;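 note: plate controls were DMSO wells with RBBP9 for no effect and wells lacking RBBP9 protein for full effect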
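Controls: DMSO-treated enzyme wells and wells lacking RBBP9 | Material: RBBP9 protein | Technique: Fluorescence polarization | Replication: Single well per compound, no replicates | Buffer or medium: Tris-NaCl-Pluronic buffer, pH 8.0 | Timing: 30 min compound preincubation, 45 min probe labeling, 25 °C | Read-out basis: Percent inhibition from mP, scaled between DMSO and no-protein wells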
ALR H2O2 inh – human ALR oxidase inhibition via reduced H2O2 | P55789 | AID 485317 | inhibition, % (concentration not given with the values) | 3.8% of 290,000 active | purified ALR, DTT oxidation, H2O2 HRP-luminol luminescence;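 active = mean replicate inhibition above about 79%, with every replicate also reaching it, limit read from the data; inconclusive = only one of the two criteria met; inactive = mean below limit and not every replicate reaching it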
Rin1-Abl PPI inh – blocks binding of human Rin1 to Abl | TR-FRET Rin1/Abl binding, biochemical | 0.4% of 360,000 active | inhibition, % at 7.35 µM | P00519+Q13671 | AID 588664; in the data active = inhibition above about 5%, passing the limit was not always enough
SUMO HTRF inh – blocks human SUMOylation mediated by UBC9. P63279. HTRF SUMOylation assay, SAE1/SAE2 + UBC9, in vitro. inhibition, % at 35 µM. 0.36% of 290,000 active; in the data active = inhibition above about 50%, passing the limit was not always enough; inconclusive = no clear call, values can overlap the other calls
UBC13 polyUb – blocks human UBC13 polyubiquitin chain formation; 0.47% of 330,000 active; inhibition, % at 20 µM; AID 485273; TR-FRET; in the data active = inhibition above about 45%, passing the limit was not always enough; inconclusive = no clear call, values can overlap the other calls
PREPL inh – inhibits the human prolyl oligopeptidase-like enzyme. Q4J6C6. recombinant PREPL, fluorescence polarization activity-based probe. inhibition, % at 5.96 µM. 0.68% of 320,000 active. AID 2751; in the data active = inhibition above about 43%;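 note: 0% = enzyme with DMSO and 100% = wells lacking enzyme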
Target sequence (Q4J6C6 whole entry, looked up): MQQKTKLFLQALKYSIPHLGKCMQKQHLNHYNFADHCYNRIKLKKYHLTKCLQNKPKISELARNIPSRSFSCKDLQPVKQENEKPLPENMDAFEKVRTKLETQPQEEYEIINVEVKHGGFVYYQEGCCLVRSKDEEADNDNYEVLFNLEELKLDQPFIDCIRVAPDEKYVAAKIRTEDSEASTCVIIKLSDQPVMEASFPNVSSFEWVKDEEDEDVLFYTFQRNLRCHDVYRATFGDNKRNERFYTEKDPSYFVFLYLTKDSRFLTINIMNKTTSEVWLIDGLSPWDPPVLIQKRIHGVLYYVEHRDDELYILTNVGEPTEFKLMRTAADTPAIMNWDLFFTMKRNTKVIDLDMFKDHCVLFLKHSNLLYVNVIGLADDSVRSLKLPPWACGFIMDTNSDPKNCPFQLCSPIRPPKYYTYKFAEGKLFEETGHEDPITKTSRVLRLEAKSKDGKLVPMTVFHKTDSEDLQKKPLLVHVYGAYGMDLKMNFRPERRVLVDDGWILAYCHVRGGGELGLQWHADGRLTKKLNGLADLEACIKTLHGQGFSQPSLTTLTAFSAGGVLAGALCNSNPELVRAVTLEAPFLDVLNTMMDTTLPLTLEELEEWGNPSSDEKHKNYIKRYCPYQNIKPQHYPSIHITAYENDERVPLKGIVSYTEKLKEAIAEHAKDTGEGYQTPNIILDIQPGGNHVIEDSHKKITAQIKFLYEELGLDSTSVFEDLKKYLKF
Starred values were filed as active, the others as inactive; ? = inconclusive; . = no result given.

SMILES	RBBP9 inhibitor	ALR H2O2 inh	Rin1-Abl PPI inh	SUMO HTRF inh	UBC13 polyUb	PREPL inh
COc1ccc(N2CCN(C(=O)CCc3ccccc3)CC2)cc1	.	97*	-2	4	4	-4
COc1ccc(NC(=S)Nc2ncccc2C)c(OC)c1	-8	99*	3	0	-2	12
COc1ccc(S(=O)(=O)N(C)C[C@H]2Oc3ccc(NC(=O)C4CCCCC4)cc3C(=O)N([C@H](C)CO)C[C@@H]2C)cc1	.	7	8	.	8	4
Cn1c(=O)[nH]c(=O)c2c1nc(Br)n2C/C=N/Nc1ccccc1	5	100*	4	12	19	-13
CC(=O)Nc1ccc(N2CCCCC2)c(C(=O)Nc2cccc(C)c2)c1	-5	97*	3	-9	18	5
Cc1ccc(S(=O)(=O)N2CCN(C(=O)c3ccc(N4CCCCC4)c([N+](=O)[O-])c3)CC2)cc1	.	-11	-3	-17	-6	-5
CCCCN1Cc2c(nc3cc(-c4ccco4)[nH]n3c2=O)C1=O	-3	11	-2	92*	10	36
CCc1ccc(C(=O)/C=C/Nc2ccc(S(=O)(=O)Nc3cnc4ccccc4n3)cc2)cc1	-4	-5	2	26	-16	6
CSc1nccc(-c2sc(SC)c(C#N)c2-c2ccccc2)n1	-4	-6	2	-19	27	10
Clc1ccc(N/N=C/c2cccnc2)cc1	-6	99*	-4	-7	5	7
CC1CN(c2ccc(NC(=S)Nc3ccc(N4CC(C)OC(C)C4)cc3)cc2)CC(C)O1 (centres undefined)	0	97*	-1	-6	-6	8
O=C(Nc1nnc(-c2ccco2)o1)c1ccc(Cl)s1	.	96*	-2	4	-29	-3
COc1cc(/C=N/NC(=O)C(=O)N2CCCCCC2)ccc1O	.	99*	0	-4	0	-7
Cc1cc(-c2ccc(C(C)C)c(S(=O)(=O)Nc3ccccn3)c2)on1	.	-2	5	1	-1	-1
N#CC(C#N)=Cc1ccc(OC(=O)c2ccccn2)cc1	-9	97*	0	0	.	-5
CC(=O)NN(O)C1N(C)C(=O)N(Cc2ccccc2)C1(C)C (centres undefined)	.	13	1	.	1	1
N/C(=N\O)c1ccc(Oc2ccccc2Cl)c([N+](=O)[O-])c1	4	98*	1	-1	5	3
Cc1ccc(-n2c(SCC(=O)O)nc3sc4c(c3c2=O)C(C)CCC4)cc1 (centres undefined)	.	98*	0	4	6	6
COc1ccccc1N1CCN(/N=C/c2cccc(OC)c2O)CC1	0	93*	3	4	-2	3
COc1ccc(Cl)cc1NC(=O)CSc1nc(-c2ccccc2)cc(=O)[nH]1	.	-2	3	18	-6	-19
NC1=NN=C(c2ccc3c(c2)OCCO3)CS1	-7	99*	-1	6	-3	-7
O=S(=O)(Nc1ccc(N2CCCCC2)cc1)c1ccccc1	-7	61	0	-1	-2	3
N#C/C(=C\c1cccnc1)C(=O)Nc1ccc(Cl)cc1	.	98*	3	-2	6	-4
CCCOc1ccc(CNC(=O)c2ccc3c(c2)N(CC)CCS3)cc1	.	-6	-4	3	20	24
O=C(NN=C1C2CC3CC(C2)CC1C3)c1ccncc1	-5	42	0	19	-3	3
SMILES	RBBP9 inhibitor	ALR H2O2 inh	Rin1-Abl PPI inh	SUMO HTRF inh	UBC13 polyUb	PREPL inh
N#CC(=C1C=CC(=NO)C(Cl)=C1)c1ccccc1	.	.	2	.	.	.
O=C(O)c1ccc(-c2cccc([N+](=O)[O-])c2)o1	-11	.	-3	16	-10	3
C=CCn1c(C)cc(C(=O)CSc2n[nH]c(N)n2)c1C	-11	98*	-3	19	-4	15
Cc1[nH]n(-c2ccccc2)c(=O)c1/C=N/N(C)c1ccccc1	0	82*	2	75	-16	-15
CC(=O)Nc1ccc(N(C(=O)Cn2nnc3ccccc32)C(C(=O)NC2CCCC2)c2ccc(O)c(O)c2)cc1 (centres undefined)	-11	92*	1	-2	4	2
CC(=O)NC1C(=O)N=C(SC(C)C(=O)Nc2cccc(Cl)c2)NC1=O (centres undefined)	5	98*	3	0	1	12
OC(CN1CCCCCC1)CN(c1ccccc1)c1ccccc1 (centres undefined)	.	99*	-1	4	9	33
Cc1ccc(-n2c(CCC(=O)O)ccc2-c2cccs2)cc1C	-2	.	1	4	-8	14
CCOC(=O)C1CCN(C(=O)COC(=O)CSc2ccc(C(N)=O)cc2[N+](=O)[O-])CC1	.	-5	-3	-8	0	0
O=C(NNC(=S)Nc1ccccc1Cl)c1ccccc1Cl	.	90*	-2	-40	0	0
Cc1cccc(NC(=O)Cn2c(O)c(N=NC(=O)c3ccccc3O)c3ccccc32)c1	0	-4	3	54*	-16	-6
CC(C)(C)c1csc(SCC(=O)Nc2ccc(Cl)cn2)n1	0	-5	-1	0	-5	-34
NS(=O)(=O)c1ccc(Sc2nc3ccccc3s2)c([N+](=O)[O-])c1	-6	98*	-2	18	-2	8
O=C(CSCc1ccc(C(=O)O)cc1)Nc1ccc2ccccc2c1	-1	99*	1	9	2	-11
CCOC(=O)C1=C(CS(=O)(=O)c2ccc(C)cc2)NC(=O)NC1c1ccc(O)c(OC)c1 (centres undefined)	-4	40	-6	30	-6	12
CCOC(=O)c1c(C)[nH]c(C(=O)COc2ccc3ccc(=O)oc3c2)c1C	.	-1	0	.	5	7
CCN(CC)c1ccc(/C=C2/C(=O)c3ccc(C(=O)O)cc3C2=O)cc1	2	98*	-5	17	.	16
N#C/C(=C\c1ccc(C(=O)O)cc1)S(=O)(=O)c1cc(Br)ccc1Br	-14	92*	3	-7	-16	3
Nc1cccc(-c2cn3cc(C(F)(F)F)cc(Cl)c3n2)c1	-2	99*	-2	16	-9	9
Cc1ccc2occ(C3NC(C(=O)O)CS3)c(=O)c2c1 (centres undefined)	-3	98*	-2	12	-21	6
Cc1ccc([N+](=O)[O-])cc1NC(=O)CSc1nnc(C)n1CC1CCCO1 (centres undefined)	.	-3	0	11	5	-2
COc1ccc(Nc2nc(Cl)nc(NCCO)n2)cc1	-8	.	2	5	-8	2
CCC1C(=O)N=C(SCC(=O)Nc2nc3ccccc3s2)NC1=O (centres undefined)	6	99*	3	13	1	-3
CCn1nc(NS(=O)(=O)c2ccccc2[N+](=O)[O-])c2cc3cccc(C)c3nc21	.	92*	-3	0	-8	2
CCSC1=NSC2=NC(=O)/C(=C\c3coc4ccccc4c3=O)C(=N)N12	-6	98*	1	4	.	13
